# Measured values published in ChEMBL document CHEMBL2158002, “Small-molecular inhibitors of Ca²⁺-induced mitochondrial permeability transition (MPT) derived from muscle relaxant dantrolene” (2012).
# Experiments:
# HL-60 [1] = assay: Inhibition of Ca2+-induced mitochondrial permeability transition in human HL60 cells at 50 uM after 40 mins relative to control; format: functional; conditions: HL-60, 40 min
# In short: (§1)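 Mitochondria were isolated from human leukaemia HL-60 cells, which were grown in RPMI1640 with 5% heat-inactivated FBS and penicillin/streptomycin at 37 °C under 5% CO2. Swelling was then triggered with 250 µM CaCl2 (final) and followed as the change in OD540 at 30 °C. Inhibition % at 40 min was scaled between no-CaCl2 (100%) and CaCl2-only (0%) controls.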
# HL-60 [2] = assay: Inhibition of Ca2+-induced mitochondrial permeability transition in human HL60 cells at 25 uM after 40 mins relative to control; format: functional; conditions: HL-60, 40 min; in short: as §1
SMILES,inhibition at 50 µM (HL-60 [1]) [%],inhibition at 25 µM (HL-60 [2]) [%]
Nc1cccc(CN2C(=O)CN(NC(=O)c3ccc(-c4cc(Cl)cc(Cl)c4)o3)C2=O)c1,48,35
Nc1cccc(CN2C(=O)CN(NC(=O)c3ccc(-c4ccc(Cl)cc4)o3)C2=O)c1,20,
Nc1cccc(CN2C(=O)CN(NC(=O)c3ccc(-c4cccc(Br)c4)o3)C2=O)c1,11,
Nc1cccc(CN2C(=O)CN(NC(=O)c3ccc(-c4cccc(C(F)(F)F)c4)o3)C2=O)c1,,6.5
Nc1cccc(CN2C(=O)CN(NC(=O)c3ccc(-c4ccccc4)o3)C2=O)c1,19,
Nc1ccc(CN2C(=O)CN(NC(=O)c3ccc(-c4cc(Cl)cc(Cl)c4)o3)C2=O)cc1,46,
O=C(NN1CC(=O)N(Cc2cccnc2)C1=O)c1ccc(-c2cc(Cl)cc(Cl)c2)o1,71,
O=C(NN1CC(=O)N(Cc2ccncc2)C1=O)c1ccc(-c2cc(Cl)cc(Cl)c2)o1,8.7,
CN1C(=O)CN(/N=C/c2ccc(-c3cccc(Cl)c3)o2)C1=O,,6
CN1C(=O)CN(/N=C/c2ccc(-c3cc(Cl)cc(Cl)c3)o2)C1=O,,23
CN1C(=O)CN(NC(=O)c2ccc(-c3cccc(Cl)c3)o2)C1=O,,2
CN1C(=O)CN(NC(=O)c2ccc(-c3cc(Cl)cc(Cl)c3)o2)C1=O,,8.5
Nc1cccc(CN2C(=O)CN(/N=C/c3ccc(-c4cccc(Cl)c4)o3)C2=O)c1,,14
Nc1cccc(CN2C(=O)CN(/N=C/c3ccc(-c4cc(Cl)cc(Cl)c4)o3)C2=O)c1,,14
Nc1cccc(CN2C(=O)CN(NC(=O)c3ccc(-c4cccc(Cl)c4)o3)C2=O)c1,,16
O=C1CN(/N=C/c2ccc(-c3ccc([N+](=O)[O-])cc3)o2)C(=O)N1 [DANTROLENE SODIUM],,13
